Screening data deposited in PubChem by Broad Institute.
DENV2 CPE rescue: inhibitors of DENV2 cytopathic effect | DENV2-infected cells, cytopathic effect rescue, plate reader | CPE inhibition, % at 9.99 µM | actives 1.7% (n = 350,000); in the data active means CPE inhibition above about 20%, passing the limit was not always enough; inconclusive means no clear call, values can overlap the other calls; tested in BHK-21 cells;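 further: 0% = median of neutral control wells and 100% = median of positive control wells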
SIRT5 block: inhibitors of human sirtuin-5 desuccinylase; actives 1.1% (n = 330,000); Q9NXA8; Purified SirT5, succinyl-peptide AMC, trypsin-coupled fluorescence; AID 652115; inhibition, % at 15 µM; in the data active means inhibition above about 15%; inconclusive means no clear call, values can overlap the other calls
E-selectin induc: induces E-selectin expression in human endothelial cells | P16581 | HUVEC E-selectin immunofluorescence imaging; normalized: neutral wells 0, TNF-alpha wells 100 | activation, % at 7.58 µM | actives 0.37% (n = 260,000) | AID 686992;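 active means mean E-selectin-positive cell signal at least 10% of the positive control, reached in at least 60% of replicates, without over 20% cell loss; inconclusive means no rule given, readout overlaps actives, possibly toxicity-flagged; inactive means the rest, including those meeting only one limit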
Target sequence (P16581 whole entry, looked up): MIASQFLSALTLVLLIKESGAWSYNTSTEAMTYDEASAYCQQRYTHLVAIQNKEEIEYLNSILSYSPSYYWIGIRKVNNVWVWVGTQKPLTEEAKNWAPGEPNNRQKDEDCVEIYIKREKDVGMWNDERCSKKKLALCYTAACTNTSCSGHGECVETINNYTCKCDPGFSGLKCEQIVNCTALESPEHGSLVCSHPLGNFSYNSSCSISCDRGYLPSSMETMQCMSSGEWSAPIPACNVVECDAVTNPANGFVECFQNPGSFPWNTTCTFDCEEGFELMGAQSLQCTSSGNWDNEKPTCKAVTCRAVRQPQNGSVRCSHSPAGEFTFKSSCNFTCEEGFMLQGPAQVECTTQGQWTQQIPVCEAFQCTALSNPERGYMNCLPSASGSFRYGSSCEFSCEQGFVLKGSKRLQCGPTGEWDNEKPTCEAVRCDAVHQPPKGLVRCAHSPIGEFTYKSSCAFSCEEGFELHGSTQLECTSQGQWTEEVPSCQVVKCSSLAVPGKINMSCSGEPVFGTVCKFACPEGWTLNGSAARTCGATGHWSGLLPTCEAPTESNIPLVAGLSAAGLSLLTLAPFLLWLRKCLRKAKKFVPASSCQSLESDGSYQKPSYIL
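assay system = HUVEC, human umbilical vein endothelial cells | input = 3,000 HUVEC seeded per well | medium = EGM-2 growth medium on 0.1% gelatin-coated wells | dosing = one compound dose added by pin transfer | signal = immunofluorescence imaging | read-out basis = % PE-positive cells | control set = TNF-alpha, DMSO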
An asterisk follows results filed as active; ? = inconclusive; / = no result shown; ! = repeats disagree. Shown are actives, neighbours in structure and some others; about 2.8% of the full set was active somewhere.

SMILES | DENV2 CPE rescue | SIRT5 block | E-selectin induc
C[C@@H]1CN([C@@H](C)CO)C(=O)c2cccc(NC(=O)C3CCCCC3)c2O[C@H]1CN(C)Cc1ccccc1 | -8 | 6 | -1
CS(=O)(=O)Nc1ccc2c(c1)[C@H]1C[C@@H](CC(=O)NCC(F)(F)F)O[C@@H](CO)[C@H]1O2 | -1 | -4 | 0
CCOc1ccc(CCN2C(=S)N([C@@H](CC(C)C)CN3CCCC3CN3C(=S)NC[C@@H]3Cc3ccc(O)cc3)C[C@@H]2Cc2ccc(O)cc2)cc1 (some centres undefined) | 31* | / | 0
O=C1/C(=C/C=C/c2ccco2)SC(=S)N1c1ccc(O)cc1 | 1 | 14 | 2
CC(C)(O)C#Cc1ccc([C@@H]2[C@H]3CN(S(C)(=O)=O)CCCCN3[C@H]2CO)cc1 | / | / | 0
O=C(C[C@H]1C[C@@H]2c3cc(NC(=O)Cc4ccncc4)ccc3O[C@@H]2[C@H](CO)O1)NCCN1CCCCC1 | -1 | -3 | 0
O=C(c1cccc([N+](=O)[O-])c1)c1ccccn1 | 1 | -4 | 1
COc1ccc2c3c(n(C)c2c1)[C@@H](CO)N(Cc1ccc(F)cc1)CC31CCN(CC2CC2)CC1 | -1 | / | 0
N#C[C@H]1[C@@H](c2ccccc2C2=CCCC2)[C@H](CO)N1C(=O)C1CCC1 | -5 | 2 | 0
COCC(=O)Nc1ccc2c(c1)[C@@H]1C[C@@H](CC(=O)O)O[C@@H](CO)[C@@H]1O2 | 0 | 0 | 1
C[C@H](CO)N1C[C@H](C)[C@H](CN(C)S(=O)(=O)c2cn(C)cn2)OCCCC[C@H](C)Oc2ccc(NC(=O)Nc3ccc(F)cc3)cc2C1=O | 10 | 3 | 0
COc1ccc(NC(=O)N(C)C[C@@H]2OCc3cnnn3CCCC(=O)N([C@H](C)CO)C[C@H]2C)cc1 | -5 | -2 | 0
Cc1ccc(S(=O)(=O)N2CCCCC2)cc1NC(=O)c1cc(=O)[nH]c2ccccc12 | 77* | -1 | /
CCC(C)NC(=O)CN1C(=O)NC2NC(=O)NC21 (centres undefined) | -5 | -1 | 5
COC(=O)c1c(N)[nH]c(C(=O)c2ccccc2)c1-c1ccc(Br)cc1 | -3 | -4 | 0
CCNC(=O)N(CC)C[C@H]1N[C@@](Cc2ccccc2)(C(=O)OC)[C@H]2C(=O)N(Cc3ccccc3)C(=O)[C@@H]12 | 37* | -1 | 0
COc1ccccc1NC(=O)N[C@@H]1C=C[C@H](CC(=O)N[C@@H](C)c2ccccc2)O[C@H]1CO | 66* | -4 | 0
CS(=O)(=O)NCc1ccc(C(=O)NCCOc2ccccc2)cc1 | 31* | -6 | /
C[C@@H]1CN([C@@H](C)CO)C(=O)Cc2cc(NC(=O)Cn3cnnn3)ccc2O[C@H]1CN(C)C(=O)Nc1ccc2c(c1)OCO2 | -4 | -1 | -3
COc1ccccc1C(CNC(=O)COc1cc(C)ccc1Cl)N1CCCC1 (centres undefined) | -2 | -2 | -1
COCC(=O)N(C)C[C@@H]1Oc2ncc(-c3ccccc3C)cc2C(=O)N([C@@H](C)CO)C[C@H]1C | 10 | -3 | -1
CCOc1cc(N2CCOCC2)c(OCC)cc1NC(=O)Cn1cnnn1 | 10 | 2 | /
CO[C@@H]1CN(C)C(=O)c2cc(NC(=O)Nc3ccc4c(c3)OCO4)ccc2OC[C@H](C)NC[C@H]1C | -2 | / | 1
CCCCCCSc1cc(-c2nc3cnccn3c2NCCCC)ccc1OC | / | 27* | /
CSc1ccccc1OCc1cc(C(=O)N(C)C2CCCc3ccccc32)no1 (centres undefined) | 8 | 20* | /
SMILES | DENV2 CPE rescue | SIRT5 block | E-selectin induc
CCCNC(=O)Nc1ccc2c(c1)C(=O)N(C)[C@@H]1CC[C@@H](CC(=O)O)O[C@@H]1CO2 | -4 | / | 0
O=C(C[C@H]1CC[C@@H]2[C@H](COC[C@H](O)CN2C(=O)Nc2ccccc2)O1)NC1Cc2ccccc2C1 | 8 | -6 | 0
Oc1ccc(-c2n[nH]c(C(F)(F)F)c2-c2ccccc2)c(O)c1 | 3 | 44* | 2
O=C(Cc1ccccn1)N1CC2(C1)[C@@H](c1ccccc1)[C@@H](CO)N2C(=O)c1ccncc1 | 5 | 0 | 0
O=C(C[C@@H]1CC[C@H]2[C@@H](COC[C@@H](O)CN2S(=O)(=O)c2cccc(Cl)c2)O1)NCCCN1CCOCC1 | -6 | / | 0
OC[C@H]1[C@H](c2ccc(-c3cccc(F)c3)cc2)[C@H]2CN(CCC(F)(F)F)CCCCN21 | 13 | 2 | 0
O=C(NCC[C@H]1CC[C@H](NC(=O)C2CC2)[C@H](CO)O1)c1ccc(F)cc1 | 6 | 1 | 0
CC(O)C(=O)N/N=C/c1ccccc1C(=O)O (centres undefined) | -1 | -4 | 375*
CC(C)NC(=O)N(C)C[C@@H]1Oc2ccc(NC(=O)Cc3cn(C)c4ccccc34)cc2C(=O)N([C@@H](C)CO)C[C@H]1C | 80* | 0 | -15
Nc1cccc2c(O)cccc12 | 32* | 0 | 0
Cc1cccc(N=[N+]([O-])c2cccc(C)n2)n1 | 27* | 2 | /
C[C@@H]1CN([C@@H](C)CO)C(=O)c2cccc(NS(=O)(=O)c3cccs3)c2O[C@H]1CN(C)C(=O)Nc1ccccc1 | / | / | 1
Cc1onc(-c2c(Cl)cccc2Cl)c1C(=O)N1CCOCC1 | 12 | -2 | 0
CCCNC(=O)N1[C@@H](CO)[C@H](c2ccccc2)C12CN(C(=O)CC1CC1)C2 | -2 | 38* | 0
O=C1[C@@H](Oc2ccccc2)[C@@H](c2ccccc2)N1c1cccnc1 | -3 | -7 | 0
CCOc1ccc(CCN2C(=O)C(=O)N([C@@H](Cc3ccccc3)CN3CCC[C@@H]3CN3C(=O)C(=O)NC[C@@H]3Cc3ccc(O)cc3)C[C@@H]2Cc2ccccc2)cc1 | -11 | 38* | 0
CCOC(=O)c1c(CSc2ccccc2)n(C)c2cc(Br)c(O)c(CN(C)C)c12 | -3 | 4 | 1
Cc1[nH][nH]c(=O)c1C(c1ccc(-c2ccccc2C(=O)O)o1)c1c(C)[nH][nH]c1=O | 14 | 6 | -1
COc1ccc(C#Cc2ccc([C@H]3[C@@H](CO)N4C(=O)CN(C(C)=O)C[C@H]34)cc2)cc1 | -3 | 26* | 0
